One molecule from BindingDB's records for doi:10.1021/jm049337s (Leiden/Amsterdam Center For Drug Research, 2005) can be followed below.

Assay [1] concerns the target T1, Adenosine receptor A1 (Homo sapiens, UniProt P30542).
T1 sequence (P30542 whole entry): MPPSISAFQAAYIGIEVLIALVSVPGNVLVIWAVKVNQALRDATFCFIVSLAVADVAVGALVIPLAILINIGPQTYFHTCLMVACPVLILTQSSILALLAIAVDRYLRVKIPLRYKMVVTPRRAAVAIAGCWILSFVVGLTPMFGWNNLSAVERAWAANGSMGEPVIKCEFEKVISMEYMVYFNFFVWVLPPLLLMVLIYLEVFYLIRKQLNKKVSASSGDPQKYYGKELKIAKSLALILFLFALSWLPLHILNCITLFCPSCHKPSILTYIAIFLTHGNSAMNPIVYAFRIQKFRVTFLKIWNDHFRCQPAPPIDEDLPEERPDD
The assay can be described thus: Dissociation constant for [3H]-CCPA binding to Adenosine A1 receptor in the presence of compound. The method in brief:
(§1)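 Kinetics on membranes (30 µg) from CHO cells expressing recombinant human A1 receptors, using [3H]CCPA at 1 nM, with or without compound. Association was started by adding membranes to the radioligand. For dissociation, membranes were preloaded with radioligand for 60 min at 25 °C, then 100 µM 8-cyclopentyltheophylline was added. Bound ligand was separated by GF/B filtration and counted by scintillation; t1/2 and rate constants were derived.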

Assay [2] deals with T1, Adenosine receptor A1. The assay can be described thus: Association constant for [3H]CCPA binding to Adenosine A1 receptor in the presence of compound. Conditions: read-out: kon (M-1-s-1). The method in brief: as §1

Broadly, the koff is the rate constant with which the complex falls apart. The kon is a measure of how fast the partners come together. As to `c1ccc(-c2n/c(=N/C3CCCC3)sn2-c2ccccc2)cc1`, the koff at Adenosine receptor A1 [1] is 0.001 s⁻¹. Further, the kon at Adenosine receptor A1 [2] was 4.16e+06 M⁻¹ s⁻¹.
